Data: ChEMBL document CHEMBL2062515, “Synthesis and evaluation of novel radioligands for positron emission tomography imaging of metabotropic glutamate receptor subtype 1 (mGluR1) in rodent brain” (J Med Chem, 2012)

Tests used:
[1] = tested on: Brain; experiment: Drug uptake in mGluR1 knockout mouse brain at 17 MBq, iv up to 60 mins by PET analysis; assay type: ADME, organism-based; settings: in vivo, 1 h
[2] = tested on: Lung; experiment: Biodistribution in mouse lung at 4.8 MBq/140 uL, iv after 5 mins by gamma counting; assay type: ADME, organism-based; settings: in vivo
In short: (§1)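 Mice received the radioligand in saline by tail vein (4.8 MBq/140 μL, 40 pmol). Four mice per time point were killed by cervical dislocation at 1, 5, 15, 30 and 60 min. Tissues were removed quickly and counted in an autogamma counter. Data are decay-corrected % injected dose per gram of wet tissue, mean ± SE, n = 4.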

[3] = tested on: Cerebellum; experiment: Drug uptake in Sprague-Dawley rat cerebellum at 17 MBq administered as bolus infusion after 45 mins post injection by PET analysis relative to control in presence of N-[4-[6-(isopropylamino)pyrimidin-4-yl]-1,3-thiazol-2-yl]-4-methoxy-N-methylbenzamide; assay type: ADME, organism-based; settings: in vivo, iv, 0.75 h
[4] = tested on: Kidney; experiment: Biodistribution in mouse kidney at 4.8 MBq/140 uL, iv after 60 mins by gamma counting; assay type: ADME, organism-based; settings: in vivo, 1 h; in short: as §1
[5] = Ratio of drug uptake in thalamus to pons of Sprague-Dawley rat at 16 MBq administered as bolus infusion; settings: in vivo, iv
[6] = tested on: Heart; experiment: Biodistribution in mouse heart at 4.8 MBq/140 uL, iv after 1 min by gamma counting; assay type: ADME, organism-based; settings: in vivo; in short: as §1
[7] = tested on: Liver; experiment: Biodistribution in mouse liver at 4.8 MBq/140 uL, iv after 30 mins by gamma counting; assay type: ADME, organism-based; settings: in vivo, 0.5 h; in short: as §1
[8] = tested on: Lung; experiment: Biodistribution in mouse lung at 4.8 MBq/140 uL, iv after 30 mins by gamma counting; assay type: ADME, organism-based; settings: in vivo, 0.5 h; in short: as §1
[9] = tested on: Mus musculus; experiment: Biodistribution in mouse testis at 4.8 MBq/140 uL, iv after 15 mins by gamma counting; assay type: ADME, organism-based; settings: in vivo, 0.25 h
In short: (§2)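 [¹¹C]radioligand in saline (4.8 MBq/140 μL, 40 pmol) injected via tail vein; four mice per time point killed by cervical dislocation at 1, 5, 15, 30, 60 min. Tissues (small intestine including contents) removed, counted in autogamma counter, decay-corrected, expressed as % injected dose per gram wet tissue; mean SE, n = 4.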

[10] = tested on: Mus musculus; experiment: Biodistribution in mouse small intestine at 4.8 MBq/140 uL, iv after 30 mins by gamma counting; assay type: ADME, organism-based; settings: in vivo, 0.5 h; in short: as §2
[11] = tested on: Blood; experiment: Biodistribution in mouse blood at 4.8 MBq/140 uL, iv after 15 mins by gamma counting; assay type: ADME, organism-based; settings: in vivo, 0.25 h; in short: as §1
[12] = tested on: Spleen; experiment: Biodistribution in mouse spleen at 4.8 MBq/140 uL, iv after 5 mins by gamma counting; assay type: ADME, organism-based; settings: in vivo; in short: as §2
[13] = tested on: Brain; experiment: Biodistribution in mouse brain at 4.8 MBq/140 uL, iv after 30 mins by gamma counting; assay type: ADME, organism-based; settings: in vivo, 0.5 h; in short: as §1
[14] = tested on: Lung; experiment: Biodistribution in mouse lung at 4.8 MBq/140 uL, iv after 60 mins by gamma counting; assay type: ADME, organism-based; settings: in vivo, 1 h; in short: as §1
[15] = Ratio of drug uptake in striatum to pons of Sprague-Dawley rat at 16 MBq administered as bolus infusion; settings: in vivo, iv
[16] = tested on: Brain; experiment: Biodistribution in mouse brain at 4.8 MBq/140 uL, iv after 5 mins by gamma counting; assay type: ADME, organism-based; settings: in vivo; in short: as §1
[17] = tested on: Muscle tissue; experiment: Biodistribution in mouse muscle at 4.8 MBq/140 uL, iv after 1 min by gamma counting; assay type: ADME, organism-based; settings: in vivo; in short: as §1
[18] = tested on: Heart; experiment: Biodistribution in mouse heart at 4.8 MBq/140 uL, iv after 15 mins by gamma counting; assay type: ADME, organism-based; settings: in vivo, 0.25 h; in short: as §1
[19] = tested on: Thalamus; experiment: Drug uptake in Sprague-Dawley rat thalamus at 16 MBq administered as bolus infusion after 90 mins by PET analysis; assay type: ADME, organism-based; settings: in vivo, iv, 1.5 h
[20] = tested on: Heart; experiment: Biodistribution in mouse heart at 4.8 MBq/140 uL, iv after 30 mins by gamma counting; assay type: ADME, organism-based; settings: in vivo, 0.5 h; in short: as §1
[21] = tested on: Kidney; experiment: Biodistribution in mouse kidney at 4.8 MBq/140 uL, iv after 1 min by gamma counting; assay type: ADME, organism-based; settings: in vivo; in short: as §1
[22] = tested on: Cerebellum; experiment: Drug uptake in Sprague-Dawley rat cerebellum at 17 MBq administered as bolus infusion by PET analysis in presence of JNJ16259685; assay type: ADME, organism-based; settings: in vivo, iv
[23] = tested on: Kidney; experiment: Biodistribution in mouse kidney at 4.8 MBq/140 uL, iv after 5 mins by gamma counting; assay type: ADME, organism-based; settings: in vivo; in short: as §1
[24] = tested on: Thalamus; experiment: Drug uptake in Sprague-Dawley rat thalamus at 16 MBq administered as bolus infusion after 45 mins by PET analysis; assay type: ADME, organism-based; settings: in vivo, iv, 0.75 h
[25] = tested on: Spleen; experiment: Biodistribution in mouse spleen at 4.8 MBq/140 uL, iv after 1 min by gamma counting; assay type: ADME, organism-based; settings: in vivo; in short: as §2

CC(C)Nc1cc(-c2csc(N(C)C(=O)c3ccc(O[11CH3])cc3)n2)ncn1
Drug uptake [1]: Not Active | Drug uptake [2]: 2.9 % ID/g | Drug uptake [3]: Active | Drug uptake [4]: 2.92 % ID/g | Ratio [5]: 5.05 | Drug uptake [6]: 4.63 % ID/g | Drug uptake [7]: 4.68 % ID/g | Drug uptake [8]: 1.92 % ID/g | Drug uptake [9]: 0.54 % ID/g | Drug uptake [10]: 4.07 % ID/g | Drug uptake [11]: 0.96 % ID/g | Drug uptake [12]: 1.96 % ID/g | Drug uptake [13]: 2.38 % ID/g | Drug uptake [14]: 1.57 % ID/g | Ratio [15]: 4.32 | Drug uptake [16]: 3.21 % ID/g | Drug uptake [17]: 2.04 % ID/g | Drug uptake [18]: 1.19 % ID/g | Drug uptake [19]: 80% | Drug uptake [20]: 0.91 % ID/g | Drug uptake [21]: 8.67 % ID/g | Drug uptake [22]: Not Active | Drug uptake [23]: 5.64 % ID/g | Drug uptake [24]: Active | Drug uptake [25]: 1.97 % ID/g
